Bioassay records (PubChem BioAssay)
An excerpt weighted towards active compounds, which were near 2.2% of everything screened.
EBV gp42 block = EBV gp42 inhibition | Q1HVG2 | Fluorescence polarization binding assay, mP read-out | inhibition, % (tested at 21.74 µM) | 220,000 compounds, 0.42% hits | AID 1085; in the data active means inhibition above about 50%
Target sequence (Q1HVG2 whole entry, looked up): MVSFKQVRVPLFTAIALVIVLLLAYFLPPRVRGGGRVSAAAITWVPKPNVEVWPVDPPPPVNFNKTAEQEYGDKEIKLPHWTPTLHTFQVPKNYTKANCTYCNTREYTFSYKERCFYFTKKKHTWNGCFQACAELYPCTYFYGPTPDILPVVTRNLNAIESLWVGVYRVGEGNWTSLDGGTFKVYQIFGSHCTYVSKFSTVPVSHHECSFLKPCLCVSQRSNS
GLD-1 RNA inh = GLD-1-TGE RNA interaction inhibition (C. elegans); Q17339; purified GLD-1 + fluorescein TGE RNA, fluorescence polarization; inhibition, % at 5.96 µM; 320,000 compounds, 0.44% hits; AID 2280;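 active means percent inhibition above a per-plate cutoff, the plate mean of test compounds plus 3 SD, cut at about 30% in these data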
IMP-1 inh = inhibitors of Pseudomonas aeruginosa IMP-1 metallo-beta-lactamase; purified IMP-1, nitrocefin hydrolysis, epi-absorbance fluorescence; inhibition, % at 5.6 µM; 290,000 compounds, 0.45% hits;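 active means inhibition above the mean plus 3 SD of all compounds in the same screening run, cut at about 4.5% in these data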
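system = purified recombinant IMP-1 beta-lactamase | amount = 0.2 nM IMP-1, as dispensed | medium = HEPES buffer pH 7.1 with ZnSO4 and Brij 35 | times = 25 °C, 15 min preincubation, 25 min reaction | detection = plate fluorescence quenching by hydrolysis product, ex 480/em 530 nm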
MEX-5 binding = C. elegans MEX-5 TCR-2 RNA binding activity | Q9XUB2 | 300,000 compounds, 0.38% hits | MEX-5/FITC-TCR2 RNA binding, fluorescence polarization; hits give low values | activity score (negative = inhibition of binding), % at 10 µM;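 active means inhibition past about -25% in most replicates, and total fluorescence under double the plate's negative control median, limit read from the data; inconclusive means replicates evenly split on the limit, or fluorescence at least double controls; inactive means too little inhibition in most replicates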
VIM-2 inh = blocks Pseudomonas aeruginosa VIM-2 metallo-beta-lactamase; purified VIM-2, nitrocefin hydrolysis, epi-absorbance fluorescence; inhibition, % at 5.6 µM; 290,000 compounds, 0.89% hits;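 active means inhibition above the mean of all tested compounds plus 3 SD, cutoff set per screening run, cut at about 7.5% in these data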;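 further: red hydrolysis product quenches plate fluorescence so inhibitors raise well fluorescence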
BCLXL inh = inhibitors of human Bcl-xL; Q07817; GST-Bcl-xL / FITC-Bim BH3 peptide fluorescence polarization; inhibition, % at 10.9 µM; 320,000 compounds, 0.7% hits; AID 2129;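 active means inhibition above the mean of all tested compounds plus 3 SD, cutoff set per campaign, cut at about 30% in these data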;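 further: inhibitors lower millipolarization by displacing the labeled peptide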
Target sequence (Q07817 whole entry, looked up): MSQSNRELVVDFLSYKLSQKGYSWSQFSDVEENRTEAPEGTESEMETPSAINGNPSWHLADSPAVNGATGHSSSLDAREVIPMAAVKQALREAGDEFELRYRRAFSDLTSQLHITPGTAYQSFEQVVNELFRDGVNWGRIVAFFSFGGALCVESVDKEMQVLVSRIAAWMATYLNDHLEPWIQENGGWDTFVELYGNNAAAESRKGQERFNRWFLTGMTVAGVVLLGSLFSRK
Hits are given with their value; – = inactive; ? = inconclusive; · = no result shown; + = active, no number.

SMILES	EBV gp42 block	GLD-1 RNA inh	IMP-1 inh	MEX-5 binding	VIM-2 inh	BCLXL inh
O=C1c2ccccc2S(=O)(=O)N1CC(O)COc1ccc(Br)cc1 (stereo not drawn)	–	–	5.3	–	–	–
O=C(CCCN1C(=O)/C(=C\c2cccs2)SC1=S)Nc1ccc(O)cc1C(=O)O	·	–	–	–	–	–
Cc1[nH]c(-c2ccccn2)nc(=S)c1Cl	–	–	–	–	–	–
C=CCNC(=O)C(C#N)c1nc2ccccc2nc1N1CCCCCC1 (stereo not drawn)	–	57	–	–	–	74
Cc1cc(-c2[nH]nc3c2C(c2cccc(O)c2)C(C#N)=C(N)O3)c(C)s1 (stereo not drawn)	–	–	6.8	–	–	–
CS(=O)(=O)NN1C(=O)c2ccccc2NC1c1cccc(O)c1 (stereo not drawn)	–	–	–	–	–	–
CN(CC(=O)Nc1c(Cl)cccc1Cl)C(=O)Cn1[nH]c(=O)c2ccccc2c1=O	·	–	·	·	·	–
CCCN1C(=O)S/C(=C/c2ccc(N3CCOCC3)o2)C1=O	–	–	–	?	–	–
CCC(CC)C(=O)NCCc1ccc(OC)cc1	–	–	–	–	–	–
CC(=O)N1CCOc2ccc(S(=O)(=O)N3CC(C)CC(C)C3)cc21 (stereo not drawn)	·	–	–	–	–	–
CCOc1ccccc1NC(=O)CCS(=O)(=O)c1ccc(Br)cc1	·	–	18.1	–	–	–
N=C1/C(=C\c2ccc(-c3ccc(C(=O)O)cc3)o2)C(=O)N=C2SC=C(c3ccccc3)N12	61	·	11	–	–	·
Cc1ccccc1C(=O)OCc1nnc(-c2ccc(Cl)cc2)o1	–	–	–	–	–	–
CCN(CC(=O)NCc1ccc(Cl)cc1)C(=O)CSCC(=O)Nc1ccc(OC)cc1	·	–	·	–	·	–
Cc1c(O)c2c3c(cccc3c1O)C(=O)N(c1ccccc1)C2=O	83	82	–	?	–	91
OCC[n+]1ccc(/C=C/c2c[nH]c3ccccc23)cc1	–	50	–	?	–	–
COc1ccc2[nH]c(C(=O)O)c(CCNC(C)=O)c2c1	–	–	–	–	–	–
O=C(CN1C(=O)C2CCCCC2C1=O)Nc1nc(-c2ccccn2)cs1 (stereo not drawn)	–	–	–	–	–	–
Cc1ccc(C(=O)OCC(=O)NC(=O)c2ccc(C(C)(C)C)cc2)c(O)c1	·	–	·	–	·	62
Cc1cc(N2CCN(c3ccccc3)CC2)n2c(n1)nc1ccccc12	–	–	–	·	11	–
COc1ccc(C2=CC3=C(Br)C(=O)C(C)(OC(=O)c4ccc(Cl)nc4)C(=O)C3=CO2)cc1 (stereo not drawn)	–	–	·	-30.3	·	–
CCCc1cc(=O)[nH]c(SCC(=O)Nc2cc(C)on2)n1	–	–	–	–	–	–
Cc1cc2oc(=O)cc(CN3CCOCC3)c2cc1C	–	–	–	–	–	–
O=C(CN1C(=O)/C(=C/c2ccco2)SC1=S)NC1CCS(=O)(=O)C1 (stereo not drawn)	·	–	5.6	–	–	44
CCOC(=O)C1CCCN(C(=O)/C(=C/c2ccco2)NC(=O)c2ccccc2)C1 (stereo not drawn)	·	–	5.2	–	–	–
SMILES	EBV gp42 block	GLD-1 RNA inh	IMP-1 inh	MEX-5 binding	VIM-2 inh	BCLXL inh
Cc1ccccc1NS(=O)(=O)c1ccc2[nH]cc(C(=O)N(C)Cc3ccco3)c(=O)c2c1	–	–	4.5	–	–	–
CCOC(=O)C1CCCN(C(=O)c2ccc(C(=O)c3ccccc3)cc2)C1 (stereo not drawn)	·	–	·	·	·	–
COc1ccccc1NC(=O)Cn1ccn(-c2cccc3ccccc23)c(=O)c1=O	·	–	·	–	·	–
Cn1nc(-c2ccc(C(=O)NCC3CCCO3)cc2)c2ccccc2c1=O (stereo not drawn)	·	–	–	–	–	–
Cc1cc(=S)nc(-c2ccccn2)[nH]1	–	–	–	–	11	–
CCOC(=O)c1cc(-c2ccc(/C=C3/C(=O)NC(=O)C(C#N)=C3C)o2)ccc1Cl	106	42	–	–	–	85
Cc1ccc(S(=O)(=O)NC(C)(C)C)cc1C(=O)OCC(=O)N1CCCC1=O	·	–	·	–	·	–
CCc1nc(N=C(N)N)nc2ccccc12	–	–	–	–	–	–
Cn1nc(-c2ccc(OCC(=O)NCC3CCCO3)cc2)c2ccccc2c1=O (stereo not drawn)	–	–	–	–	11	–
O=C(NCC1CCCO1)c1cc(-c2ccco2)nc2ccccc12 (stereo not drawn)	–	39	–	–	–	55
COc1cc(/C=N/NC(=O)c2cncc(Br)c2)ccc1OC(=O)c1ccc2c(c1)OCO2	–	·	46	·	–	·
Cc1ccc(NC(=O)CNCc2ccccc2Cl)cc1S(=O)(=O)N(C)C	·	–	36.6	–	–	–
S=c1[nH]nc(CCc2nc3ccccc3[nH]2)n1-c1cccc(Cl)c1	–	–	–	–	7.7	–
Cc1ccnc(N2C(=O)c3cccc4c([N+](=O)[O-])ccc(c34)C2=O)c1	66.8	77.0	–	–	–	88.3
CCN1CCc2c(sc(NC(=O)Cc3ccccc3)c2C(N)=O)C1	·	–	–	–	–	–
C/C(=N/Nc1ccc(C(=O)O)cc1)c1ccc(O)c(O)c1O	–	–	–	-41	–	–
COc1ccc(NC(=O)CCOc2ccccc2F)cc1S(=O)(=O)N1CCCCC1	·	–	·	·	·	·
O=C1N=C(N2C=CC(=C3C=CNC=C3)C=C2)/C(=C/N=NC(=O)c2ccccc2O)S1	·	81.2	–	-46.2	–	99.2
COc1ccc(N/C=C/C(=O)c2ccc(C)cc2)c([N+](=O)[O-])c1	·	–	–	–	–	–
CCOc1ccc(Nc2c3ccccc3nc3ccccc23)cc1	–	–	–	–	9.6	–
COC(=O)CCC(=O)OC1(C)C(=O)C2=COC(c3ccc(OC)cc3)=CC2=C(Br)C1=O (stereo not drawn)	–	–	·	–	·	33.0
COC(=O)C1=C(C)N(c2ccc(OC)cc2)C(C)=C(C(=O)OC)C1c1ccc(OC)cc1	–	–	38	–	–	–
CN(C)CCCn1cnc2c1c(=O)[nH]c(=O)n2Cc1ccccc1	·	–	–	–	–	–
CC(OC(=O)c1ccc2ncsc2c1)C(=O)Nc1cccc(Cl)c1 (stereo not drawn)	·	–	·	·	·	–
CCC(C)[C@H](NC(=O)[C@@H]1Cc2c([nH]c3ccccc23)C2c3ccccc3C(=O)N21)C(=O)NCC1CCCO1 (stereo partly drawn)	·	–	–	–	–	–
O=C1C2=C(SCCS2)C(=O)N1c1ccccc1	–	–	–	-45.4	–	–
CCOc1ccc(C(=O)c2ccccc2C(=O)O)cc1OCC	–	–	–	–	–	–
CN1c2ccccc2C(C)(C)[C@]12C=Cc1cc(O)ccc1O2	–	–	–	–	–	–
Cc1ccc2occ(/C=N/NC(=O)c3ccccc3Br)c(=O)c2c1	·	–	5.2	–	–	–
